How the values were obtained:
FAPP1 PH domain [1] = biological target: T1, FAPP1 PH domain (Homo sapiens, UniProt Q9HB20); assay: NMR 1H,15N HSQC titration; assay type: binding; conditions: read-out: Kd (NMR); 25 mM Bis-Tris, 150 mM NaCl, pH 6.5, 25°C
T1 sequence (Q9HB20 1-99): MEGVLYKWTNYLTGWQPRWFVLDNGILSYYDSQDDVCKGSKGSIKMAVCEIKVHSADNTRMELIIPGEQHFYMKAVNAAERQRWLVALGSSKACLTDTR
Summary of the method: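 Human FAPP1 PH (aa 1–99), ¹⁵N-labeled, expressed in E. coli Rosetta (DE3) pLysS in ¹⁵NH₄Cl minimal medium (0.1 mM IPTG, room temperature, 6 hr). It was purified on Talon resin, His tag removed with thrombin, then size exclusion. HSQC spectra of 0.1–0.2 mM protein were recorded at 600 MHz with stepwise ligand addition. Normalized ¹H/¹⁵N shift changes were fitted against ligand and protein concentrations to give Kd.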

[2] = tested on: GST-fusion FAPP1 PH domain; assay: Liposome binding assay; design: species or system human; conditions: SUVs of POPC, POPE, POPS and PI (50:20:15:15); 20 mM MOPS, 100 mM KCl, pH 7.0
Summary of the method: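 GST-tagged FAPP1 PH expressed in E. coli BL21(DE3) and purified on glutathione Sepharose. Lipids dried from CHCl3:MeOH:H2O (65:25:4) were resuspended in MOPS/KCl buffer and extruded 19 times through a 1 µm membrane. Liposomes were pelleted at 25,000 × g for 20 min, resuspended, and incubated with protein (stock 1.7 µg/µl) for 1 hr at room temperature. They were re-pelleted, and pellet and supernatant were analysed by SDS-PAGE.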

FAPP1 PH domain [3] = biological target: T1, FAPP1 PH domain; assay: SPR equilibrium binding to lipid vesicles; conditions: read-out: Kd (SPR); POPC/POPE/PI (75:20:5) liposomes; 10 mM HEPES (pH 7.4), 160 mM KCl, 25°C
FAPP1 PH domain [4] = biological target: T1, FAPP1 PH domain; conditions: 5 mol% in monolayer; ref He, et al., 2011; cited from earlier work

| SMILES | Kd (FAPP1 PH domain [1]) | partitioning of GST-FAPP1 PH between supernatant and pelleted SUVs [2] | Kd (FAPP1 PH domain [3]) | surface pressure (πc) (FAPP1 PH domain [4]) |
| --- | --- | --- | --- | --- |
| O=P(O)(O)OC1[C@@H](O)[C@@H](O)C(OP(=O)(O)O)[C@H](O)[C@H]1O (stereo partly shown) [Ins(1,4)P2, inositol 1,4-bisphosphate] | 20 mM |  |  |  |
| CCCCCCCCCCCCCCCC(=O)OC[C@H](COP(=O)(O)O[C@H]1[C@H](O)[C@@H](O)[C@H](OP(=O)(O)O)[C@@H](O)[C@H]1O)OC(=O)CCCCCCCCCCCCCCC [C16-PtdIns(4)P] |  | half of the protein associated with SUVs | 0.00046 mM | 33 mN/m |
